Tests used:
[1] = Antioxidant activity against iodophenol-induced chemiluminescence by horseradish peroxidase/perborate/luminol system; format: functional
How it was run: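 Total antioxidant capacity read by enhanced chemiluminescence. Reagent was assay buffer plus tablets A and B, which supply luminol, p-iodophenol enhancer and perborate oxidant. Values come from a Trolox standard curve (Trolox 20 μg mL⁻¹ in H2O) and are reported as mM Trolox equivalent; n=3.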

[2] = test system: Aorta; test: Vasorelaxant activity on Wistar rat aorta ring assessed as inhibition of phenylephrine-induced contraction at 100 uM in absence of endothelium; format: functional; design: scale not given: the % may be the effect or the level left
[3] = Antioxidant activity assessed as ABTS radical scavenging activity after 1 min by TEAC method
[4] = test system: Aorta; test: Vasorelaxant activity on Wistar rat aorta ring assessed as inhibition of phenylephrine-induced contraction at 100 uM in presence of endothelium; format: functional; design: scale not given: the % may be the effect or the level left

Structure (SMILES) | Activity [1] [mM] | Activity [2] [%] | Activity [3] [mM] | Activity [4] [%]
COc1cc([C@H]2OC[C@]3(O)[C@@H](c4ccc(O[C@@H]5O[C@H](CO)[C@@H](O)[C@H](O)[C@H]5O)c(OC)c4)OC[C@]23O)ccc1O | 1.84 | 0 | 2.92 | 20.4
COc1cc([C@H]2OC[C@]3(O)[C@@H](c4ccc(O)c(OC)c4)OC[C@H]23)ccc1O | 6.31 | 29 | 5.1 | 24.4
COc1cc([C@H]2OC[C@]3(O)[C@@H](c4ccc(O)c(OC)c4)OC[C@]23O)ccc1O [PRINSEPIOL] | 6.7 | 5.3 | 5.33 | 29.3
COc1cc([C@H]2OC[C@@H]3[C@@H](c4ccc(O[C@@H]5O[C@H](CO)[C@@H](O)[C@H](O)[C@H]5O)c(OC)c4)OC[C@]23O)ccc1O | 1.44 | 1.7 | 2.51 | 2.5
C[C@@H]1O[C@@H](O[C@@H]2[C@@H](O)[C@H](OCCc3ccc(O)c(O)c3)O[C@H](CO)[C@H]2OC(=O)/C=C/c2ccc(O)c(O)c2)[C@H](O)[C@H](O)[C@H]1O | 8.2 | – | 5.3 | –

Source: ChEMBL document CHEMBL1151248, “New lignans from the roots of Valeriana prionophylla with antioxidative and vasorelaxant activities” (2004)
